Measurements reported in ChEMBL document CHEMBL5058577, “EUbOPEN Chemogenomics Library 2 (Multiplex)” (2022).

System: HEK-293T
Assay: Multiplex assay against HEK293T
Format: toxicity, cell-based
Conditions: human
In short: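 Cells stained live at seeding with Hoechst33342, BioTracker Green Microtubule Cytoskeleton Dye, MitoTracker Red and Annexin V Alexa Fluor 680 were imaged on a CQ1 microscope at 37°C and 5% CO2 after compound addition. Their classification by CellPathfinder machine-learning gating ran from Hoechst high-intensity objects versus normal cells, to healthy, pyknosed or fragmented nuclei among normal cells, to mitotic or apoptotic among pyknosed cells. Tubulin, mitochondrial-mass and membrane-permeability phenotypes are per cents of healthy-nucleus cells.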

[1] = 12 h, 1 µM, compound concentration 1 uM, replicate 1
[2] = 12 h, 1 µM, compound concentration 1 uM, replicate 2
[3] = 12 h, 10 µM, compound concentration 10 uM, replicate 1
[4] = 12 h, 10 µM, compound concentration 10 uM, replicate 2
[5] = 24 h, 1 µM, compound concentration 1 uM, replicate 1
[6] = 24 h, 1 µM, compound concentration 1 uM, replicate 2
[7] = 24 h, 10 µM, compound concentration 10 uM, replicate 1
[8] = 24 h, 10 µM, compound concentration 10 uM, replicate 2
[9] = 48 h, 1 µM, compound concentration 1 uM, replicate 1
[10] = 48 h, 1 µM, compound concentration 1 uM, replicate 2
[11] = 48 h, 10 µM, compound concentration 10 uM, replicate 1
[12] = 48 h, 10 µM, compound concentration 10 uM, replicate 2

With `NCCc1cn(S(=O)(=O)c2c(Cl)nc3sccn23)c2ccccc12.O=C(O)C(=O)O` the “Population Apoptotic (%)” value [1] was 37%, the “Population Fragmented Nuclei (%)” value [1] was 5% and the “Population Healthy Nuclei (%)” value [1] was 83%. The “Population Hoechst High Intensity Objects (%)” value [1] was 7%, the “Population Membrane Permeable-Phenotype (%)” value [1] was 0% and the “Population Mitochondria Different-Phenotype (%)” value [1] was 53%. The “Population Mitotic Cells (%)” value [1] was 62%, the “Population Normal (%)” value [1] was 92% and the “Population Pyknosed Nuclei (%)” value [1] was 11%. The “Population Tubulin-Different-Phenotype (%)” value [1] was 40%, the “Total Cell Count” value [1] was 446 and the “Population Apoptotic (%)” value [2] was 52%. The “Population Fragmented Nuclei (%)” value [2] was 8%, the “Population Healthy Nuclei (%)” value [2] was 78% and the “Population Hoechst High Intensity Objects (%)” value [2] was 8%. For the same compound, the “Population Mitochondria Different-Phenotype (%)” value [2] was 66%, the “Population Mitotic Cells (%)” value [2] was 47% and the “Population Normal (%)” value [2] was 91%. The “Population Pyknosed Nuclei (%)” value [2] was 13%, the “Population Tubulin-Different-Phenotype (%)” value [2] was 34% and the “Total Cell Count” value [2] was 316. For the same compound, the “Population Apoptotic (%)” value [3] was 63%, the “Population Fragmented Nuclei (%)” value [3] was 8% and the “Population Healthy Nuclei (%)” value [3] was 49%. For the same compound, the “Population Hoechst High Intensity Objects (%)” value [3] was 22%, the “Population Membrane Permeable-Phenotype (%)” value [3] was 0% and the “Population Mitochondria Different-Phenotype (%)” value [3] was 96%. For the same compound, the “Population Mitotic Cells (%)” value [3] was 36%, the “Population Normal (%)” value [3] was 77% and the “Population Pyknosed Nuclei (%)” value [3] was 42%. The “Population Tubulin-Different-Phenotype (%)” value [3] was 88%, the “Total Cell Count” value [3] was 292 and the “Population Apoptotic (%)” value [4] was 64%. The “Population Healthy Nuclei (%)” value [4] was 67%, the “Population Hoechst High Intensity Objects (%)” value [4] was 25% and the “Population Mitochondria Different-Phenotype (%)” value [4] was 97%. For the same compound, the “Population Mitotic Cells (%)” value [4] was 35%, the “Population Normal (%)” value [4] was 74% and the “Population Pyknosed Nuclei (%)” value [4] was 23%. For the same compound, the “Population Tubulin-Different-Phenotype (%)” value [4] was 82%, the “Total Cell Count” value [4] was 209 and the “Population Apoptotic (%)” value [5] was 33%. The “Population Fragmented Nuclei (%)” value [5] was 9%, the “Population Healthy Nuclei (%)” value [5] was 79% and the “Population Hoechst High Intensity Objects (%)” value [5] was 6%. The “Population Membrane Permeable-Phenotype (%)” value [5] was 1%, the “Population Mitochondria Different-Phenotype (%)” value [5] was 28% and the “Population Mitotic Cells (%)” value [5] was 66%. For the same compound, the “Population Normal (%)” value [5] was 93%, the “Population Pyknosed Nuclei (%)” value [5] was 11% and the “Population Tubulin-Different-Phenotype (%)” value [5] was 26%. For the same compound, the “Total Cell Count” value [5] was 585, the “Population Apoptotic (%)” value [6] was 41% and the “Population Fragmented Nuclei (%)” value [6] was 12%. For the same compound, the “Population Healthy Nuclei (%)” value [6] was 78%, the “Population Hoechst High Intensity Objects (%)” value [6] was 4% and the “Population Mitochondria Different-Phenotype (%)” value [6] was 46%. The “Population Mitotic Cells (%)” value [6] was 58%, the “Population Normal (%)” value [6] was 95% and the “Population Pyknosed Nuclei (%)” value [6] was 8%. For the same compound, the “Population Tubulin-Different-Phenotype (%)” value [6] was 19%, the “Total Cell Count” value [6] was 438 and the “Population Apoptotic (%)” value [7] was 74%. For the same compound, the “Population Fragmented Nuclei (%)” value [7] was 14%, the “Population Healthy Nuclei (%)” value [7] was 37% and the “Population Hoechst High Intensity Objects (%)” value [7] was 34%. The “Population Membrane Permeable-Phenotype (%)” value [7] was 2%, the “Population Mitochondria Different-Phenotype (%)” value [7] was 83% and the “Population Mitotic Cells (%)” value [7] was 25%. The “Population Normal (%)” value [7] was 65%, the “Population Pyknosed Nuclei (%)” value [7] was 48% and the “Population Tubulin-Different-Phenotype (%)” value [7] was 44%. The “Total Cell Count” value [7] was 310, the “Population Apoptotic (%)” value [8] was 75% and the “Population Healthy Nuclei (%)” value [8] was 62%. For the same compound, the “Population Mitochondria Different-Phenotype (%)” value [8] was 95%, the “Population Mitotic Cells (%)” value [8] was 24% and the “Population Pyknosed Nuclei (%)” value [8] was 22%. For the same compound, the “Population Tubulin-Different-Phenotype (%)” value [8] was 76%, the “Total Cell Count” value [8] was 195 and the “Population Apoptotic (%)” value [9] was 23%. The “Population Fragmented Nuclei (%)” value [9] was 16%, the “Population Healthy Nuclei (%)” value [9] was 77% and the “Population Hoechst High Intensity Objects (%)” value [9] was 3%. For the same compound, the “Population Membrane Permeable-Phenotype (%)” value [9] was 0%, the “Population Mitochondria Different-Phenotype (%)” value [9] was 22% and the “Population Mitotic Cells (%)” value [9] was 76%. For the same compound, the “Population Normal (%)” value [9] was 96%, the “Population Pyknosed Nuclei (%)” value [9] was 6% and the “Population Tubulin-Different-Phenotype (%)” value [9] was 19%. For the same compound, the “Total Cell Count” value [9] was 972, the “Population Apoptotic (%)” value [10] was 47% and the “Population Fragmented Nuclei (%)” value [10] was 12%. For the same compound, the “Population Healthy Nuclei (%)” value [10] was 82%, the “Population Hoechst High Intensity Objects (%)” value [10] was 5% and the “Population Membrane Permeable-Phenotype (%)” value [10] was 1%. The “Population Mitochondria Different-Phenotype (%)” value [10] was 23%, the “Population Mitotic Cells (%)” value [10] was 52% and the “Population Normal (%)” value [10] was 94%. For the same compound, the “Population Pyknosed Nuclei (%)” value [10] was 5%, the “Population Tubulin-Different-Phenotype (%)” value [10] was 14% and the “Total Cell Count” value [10] was 678. The “Population Apoptotic (%)” value [11] was 53%, the “Population Fragmented Nuclei (%)” value [11] was 27% and the “Population Healthy Nuclei (%)” value [11] was 24%. The “Population Hoechst High Intensity Objects (%)” value [11] was 62%, the “Population Membrane Permeable-Phenotype (%)” value [11] was 11% and the “Population Mitochondria Different-Phenotype (%)” value [11] was 74%. For the same compound, the “Population Mitotic Cells (%)” value [11] was 46%, the “Population Normal (%)” value [11] was 37% and the “Population Pyknosed Nuclei (%)” value [11] was 47%. The “Population Tubulin-Different-Phenotype (%)” value [11] was 55%, the “Total Cell Count” value [11] was 294 and the “Population Apoptotic (%)” value [12] was 78%. For the same compound, the “Population Fragmented Nuclei (%)” value [12] was 19%, the “Population Healthy Nuclei (%)” value [12] was 47% and the “Population Hoechst High Intensity Objects (%)” value [12] was 47%. The “Population Membrane Permeable-Phenotype (%)” value [12] was 1%, the “Population Mitochondria Different-Phenotype (%)” value [12] was 75% and the “Population Mitotic Cells (%)” value [12] was 21%. For the same compound, the “Population Normal (%)” value [12] was 52%, the “Population Pyknosed Nuclei (%)” value [12] was 33% and the “Population Tubulin-Different-Phenotype (%)” value [12] was 52%. The “Total Cell Count” value [12] was 212.
